# Assay results from PubChem BioAssay.
# The source made the active and inactive calls. Rule as the data show it, unless noted: active = inhibition above about 30%; inactive = the rest.
# Legend:
# [1] = HUVEC growth inhibition – cell-based, human, primary screen (AID 575;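 active = viability at or below 30% in both replicate assays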;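 also: 100% = median of untreated cell wells with 0.1% DMSO on each plate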); settings: HUVEC proliferation, CellTiter-Glo luminescence, 72 h; at 10 µM; stronger effect = lower value
# Procedure, shortened: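 Test system: HUVEC primary cells. Quantity: 1250 endothelial cells in each well. Dosing: single-point 10 µM, DMSO 0.1% final. Incubation: 72 h treatment at 37 °C. Measured by: CTG luminescence. Control set: DMSO cell controls and MePR drug controls. Plate: collagen-coated 384-well format.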
# [2] = H69AR cell proliferation blockers – human, duplicate replicates, primary screen (AID 580;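 active = viability at or under a set limit in both replicates, limit being median viability minus 3 SD, cut at about 48% in these data, passing the limit was not always enough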;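 also: 100% = mean luminescence of untreated wells and 0% = no signal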); settings: H69AR lung tumor cells viability, ATP luminescence, 72 h; at 10 µM; stronger effect = lower value
# [3] = MRP1 drug-resistance reversers in H69AR cells – cell-based, doxorubicin co-treatment, pilot screen (AID 601;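 active = viability loss from added drug above about 55%, and viability with drug at most 40%, in both replicates, limit read from the data, passing the limit was not always enough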); settings: CellTiter-Glo, 72 h, at 10 µM; for differential viability (reversal): stronger effect = higher value
# [4] = yeast transport mutant growth inhibition pilot in 384-well plates, post-Golgi transport modulator project (AID 636; in the data active = inhibition above about 31%); settings: absorbance 615 nm, about 18 h, stronger effect = higher value
# [5] = growth suppression of yeast trafficking mutant, preliminary HTS, modulators of trafficking downstream of Golgi apparatus project, 1536-format plate, OD 615 nm (AID 637); settings: yeast transport mutant growth, absorbance 615 nm, 18 h; stronger effect = higher value
# [6] = H69AR cells + 2 uM doxorubicin, measured here: viability with 2 uM doxorubicin, stronger effect = lower value
# [7] = H69AR cells, compound alone cytotoxicity
SMILES,viability [1],viability [2],differential viability (reversal) ([3]; H69AR cells + 2 uM doxorubicin),"viability [3, 6] [%]","viability [3, 7] [%]",inhibition [4],inhibition [5]
C/C(Cl)=C\Cn1c(Nc2ccc(C)cc2)nc2c1c(=O)n(C)c(=O)n2C,77.5% (inactive),72.1% (inactive),-11.2% (inactive),83.2,72.1,-1.04% (inactive),1.75% (inactive)
O=C1CC(Cc2ccccc2)C(=O)N1CCc1ccc2c(c1)OCO2 (configuration not stated),97.7% (inactive),102% (inactive),4.62% (inactive),97.7,102,-5.32% (inactive),3.65% (inactive)
O=C(CCCCn1c(=O)[nH]c2ccsc2c1=O)NCc1cccnc1,96.3% (inactive),99.1% (inactive),2.01% (inactive),97.1,99.1,-1.18% (inactive),-0.63% (inactive)
CCCCNC(=O)C(C#N)c1nc2ccccc2nc1N1CCCC1 (configuration not stated),89.2% (inactive),100% (inactive),-1.2% (inactive),102,100,-4.93% (inactive),-4.29% (inactive)
CN(C)CCNC(=O)c1ccc(COCC(F)(F)F)cc1,104% (inactive),84.6% (inactive),1.1% (inactive),83.5,84.6,-7.07% (inactive),-3.65% (inactive)
CCOc1ccccc1C(=O)NCc1ccc2c(c1)OCO2,88.2% (inactive),67.4% (inactive),-20.6% (inactive),88.1,67.4,-7.73% (inactive),3.02% (inactive)
CCCSc1nc(N)c(C#N)c(-c2ccc(C)cc2)c1C#N,79.6% (inactive),70.3% (inactive),-10.1% (inactive),80.4,70.3,-2.67% (inactive),4.76% (inactive)
O=C(Nc1nc2ccc(S(=O)(=O)N3CCCC3)cc2s1)C1CCCO1 (configuration not stated),109% (inactive),97.7% (inactive),3.71% (inactive),93.9,97.7,-2.76% (inactive),0% (inactive)
c1ccc2c3nnc4n(c-3nc2c1)CCCS4,94% (inactive),104% (inactive),11.4% (inactive),92.7,104,-1.32% (inactive),4.6% (inactive)
Cc1ccnc(NS(=O)(=O)c2ccc(N=CC3=C(O)CC(C)(C)CC3=O)cc2)n1,102% (inactive),97.1% (inactive),-0.37% (inactive),97.5,97.1,0.92% (inactive),-5.4% (inactive)
Cn1c(SCc2c(F)cccc2Cl)nnc1-c1cccs1,112% (inactive),87.9% (inactive),10.2% (inactive),77.6,87.9,-1.33% (inactive),-5.87% (inactive)
O=C(CSc1nnc(-c2ccncc2)o1)Oc1ccccc1,101% (inactive),102% (inactive),15.9% (inactive),85.9,102,-6.4% (inactive),3.02% (inactive)
COC(=O)c1cc(Br)ccc1-c1ccc(/C=N/n2nnnc2N)o1,58.1% (inactive),80.6% (inactive),14% (inactive),66.7,80.6,-2.47% (inactive),6.51% (inactive)
Cc1cc(NC(=O)c2cc(-c3ccco3)on2)n(-c2ccccc2)n1,80.7% (inactive),106% (inactive),13% (inactive),92.6,106,-2.5% (inactive),1.9% (inactive)
Cc1c(O)c(CN2CCCCC2)cc2c3c(c(=O)oc12)CCC3,103% (inactive),82.2% (inactive),-0.59% (inactive),82.8,82.2,-6.84% (inactive),5.08% (inactive)
CC(C)CN1C(=O)c2ccc(C(=O)Nc3nccs3)cc2C1=O,90.8% (inactive),104% (inactive),21.4% (inactive),82.6,104,0.39% (inactive),0.63% (inactive)
CCc1cc2c(NCCC(=O)O)nc(C)nc2s1,89.2% (inactive),75.5% (inactive),-12.1% (inactive),87.6,75.5,0.65% (inactive),13.3% (inactive)
COc1ccc(S(=O)(=O)N2CCN(Cc3ccc(Cl)cc3)CC2)cc1,90.7% (inactive),97% (inactive),6.67% (inactive),90.3,97,-0.4% (inactive),-3.81% (inactive)
O=C(CSc1nc(C2CCCCC2)n(-c2ccccc2)n1)NCCN1C(=O)CSC1=O,103% (inactive),98.8% (inactive),-4.29% (inactive),103,98.8,-5.84% (inactive),1.27% (inactive)
CC1CC(=O)c2cnc(NCC3CCCO3)nc2C1 (configuration not stated),103% (inactive),87.3% (inactive),4.31% (inactive),83,87.3,-6.8% (inactive),6.03% (inactive)
Cc1cc(C)c(S(=O)(=O)N(C)CC(N)=O)c(C)c1,95% (inactive),91.7% (inactive),-12.6% (inactive),104,91.7,2.37% (inactive),-4.13% (inactive)

SMILES,viability [1],viability [2],differential viability (reversal) ([3]; H69AR cells + 2 uM doxorubicin),"viability [3, 6] [%]","viability [3, 7] [%]",inhibition [4],inhibition [5]
O=C(Nc1ccccc1C(=O)N1CCOCC1)c1ccncc1,96.4% (inactive),101% (inactive),7.54% (inactive),93.6,101,-1.43% (inactive),-2.22% (inactive)
CCSC1=C(C#N)C(c2cccc(OC)c2)CC(=O)N1 (configuration not stated),85.5% (inactive),101% (inactive),8.71% (inactive),92.6,101,0.53% (inactive),-1.9% (inactive)
CCc1nnc(NC(=O)CSc2nc3ccccc3s2)s1,93% (inactive),101% (inactive),10.1% (inactive),91.1,101,-2.24% (inactive),0.48% (inactive)
CCS(=O)(=O)c1ccc(S(=O)(=O)CC)s1,104% (inactive),104% (inactive),0.02% (inactive),104,104,-2.73% (inactive),-1.59% (inactive)
Nc1nc(-c2ccc(Cl)cc2)cc(C(F)(F)F)n1,107% (inactive),105% (inactive),13.3% (inactive),91.3,105,-1.82% (inactive),-1.11% (inactive)
CCOc1ccc(N(C)S(=O)(=O)c2ccc3[nH]cc(C(=O)NCC4CCCO4)c(=O)c3c2)cc1 (configuration not stated),73.7% (inactive),87.9% (inactive),5.04% (inactive),82.9,87.9,-2.86% (inactive),-3.17% (inactive)
CCn1c(C)nc2cc(C(=O)OC(C(F)(F)C(F)F)C(F)(F)C(F)F)ccc21,58.4% (inactive),79.2% (inactive),0.115% (inactive),79.1,79.2,-2.47% (inactive),3.97% (inactive)
Cn1c(=O)c2c(nc(-n3ccnc3)n2C)n(C)c1=O,105% (inactive),101% (inactive),8.81% (inactive),92.7,101,-4.13% (inactive),1.59% (inactive)
COC(=O)Cc1[nH]nc2c1C(C1C=CCCC1)C(C#N)=C(N)O2 (configuration not stated),49.3% (inactive),95.8% (inactive),7.65% (inactive),88.2,95.8,-4.21% (inactive),3.33% (inactive)
CCOc1cc(S(=O)(=O)NCc2ccc3c(c2)OCO3)ccc1F,95.4% (inactive),97.9% (inactive),4.41% (inactive),93.5,97.9,-4.8% (inactive),4.76% (inactive)
CC(O)CN(Cc1cccc(Cl)c1)CC(C)O (configuration not stated),100% (inactive),99.4% (inactive),-0.905% (inactive),100,99.4,-1.32% (inactive),4.13% (inactive)
COc1ccc(S(=O)(=O)NC(C)C(=O)Nc2cccc(C(C)=O)c2)cc1 (configuration not stated),114% (inactive),98.1% (inactive),9.17% (inactive),88.9,98.1,-4.8% (inactive),0.16% (inactive)
CN1CCN(CC#CCC(O)(c2ccccc2)C2CCCC2)CC1 (configuration not stated),102% (inactive),91.7% (inactive),1.13% (inactive),90.5,91.7,-6.4% (inactive),-2.38% (inactive)
C=CCSc1n[nH]c(-c2ccc(OC)cc2)n1,108% (inactive),90.3% (inactive),2.41% (inactive),87.9,90.3,-4.53% (inactive),-2.06% (inactive)
Nn1cnnc1SCC(=O)Nc1ccc2c(c1)OCCO2,97.5% (inactive),97.1% (inactive),-1.08% (inactive),98.2,97.1,-4.4% (inactive),8.41% (inactive)
COc1ccc(-c2nc(C(N)=O)c3[nH]c(=O)n(-c4cccc(Cl)c4)c3n2)cc1OC,3.29% (active),1.2% (active),-0.93% (inactive),2.13,1.2,6.23% (inactive),-0.33% (inactive)
Cc1ccc(SC(C)c2nc(-c3ccccc3)no2)cc1 (configuration not stated),114% (inactive),99.9% (inactive),4.68% (inactive),95.2,99.9,-6.13% (inactive),-5.08% (inactive)
COC(=O)Cc1c(C)nc2nc(-c3ccccc3)[nH]n2c1=O,90.8% (inactive),102% (inactive),-4.13% (inactive),106,102,0.53% (inactive),-5.56% (inactive)
Cc1noc(C)c1C(=O)Nc1sc(C)c(C)c1C#N,105% (inactive),95.5% (inactive),20.3% (inactive),75.2,95.5,-1.97% (inactive),2.86% (inactive)
O=C(Nc1ccccc1C(=O)N1CCOCC1)C1COc2ccccc2O1 (configuration not stated),100% (inactive),103% (inactive),6.71% (inactive),96.6,103,-0.53% (inactive),0% (inactive)
